# Source: PubChem BioAssay (several laboratories)
# HKDC1 inh = blocks human hexokinase HKDC1 activity | Q2TB90 | recombinant HKDC1, G6PDH/diaphorase resazurin coupled fluorescence | inhibition, % at 20 µM | 0.16% of 340,000 active;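 active = inhibition above about 35% when tested at 20 µM, limit read from the data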;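 note: plate controls were DMSO wells with enzyme for no effect and DMSO wells lacking enzyme for full effect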
#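 Test system: recombinant HKDC1 (HK5) hexokinase enzyme, produced in-house / Doses: 20 µM test compound, 1% DMSO / Timing: 90 min, room temperature / Detection: G6PDH/diaphorase-coupled fluorescence, 1 mM NADP, 100 µM resazurin, 525/613 nm / Control set: DMSO wells with and without enzyme mix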
# PfGluPho inh = PfG6PD (Plasmodium falciparum) enzyme inhibition | PfGluPho enzyme, NADPH resazurin-diaphorase fluorescence | inhibition, % at 20 µM | 0.78% of 350,000 active | AID 504690;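 active = inhibition reaching at least a set limit at 20 µM in the primary screen, cut at about 59% in these data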;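 note: 0% = DMSO wells with substrate and 100% = DMSO wells lacking glucose-6-phosphate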
# Exocytosis inh = blocks lytic granule exocytosis | 0.66% of 360,000 active | inhibition, % at 10 µM | TALL-104 LAMP-1 surface exposure, flow cytometry; cells stimulated with thapsigargin and PMA | AID 651702;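 active = inhibition above about 55%, limit read from the data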
# ABHD5 PLIN5 PPI = ABHD5-PLIN5 protein interaction inhibition. Q00G26+Q8WTS1. Split G. princeps luciferase complementation, luminescence, 4 h. inhibition, % at 4 µM. 0.78% of 360,000 active. AID 602281;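 active = inhibition above the mean inhibition across every tested compound plus 3 SD, cut at about 22% in these data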;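 note: 0% = DMSO only wells and the 100% control is not disclosed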
# Target sequence (Q00G26 whole entry, looked up): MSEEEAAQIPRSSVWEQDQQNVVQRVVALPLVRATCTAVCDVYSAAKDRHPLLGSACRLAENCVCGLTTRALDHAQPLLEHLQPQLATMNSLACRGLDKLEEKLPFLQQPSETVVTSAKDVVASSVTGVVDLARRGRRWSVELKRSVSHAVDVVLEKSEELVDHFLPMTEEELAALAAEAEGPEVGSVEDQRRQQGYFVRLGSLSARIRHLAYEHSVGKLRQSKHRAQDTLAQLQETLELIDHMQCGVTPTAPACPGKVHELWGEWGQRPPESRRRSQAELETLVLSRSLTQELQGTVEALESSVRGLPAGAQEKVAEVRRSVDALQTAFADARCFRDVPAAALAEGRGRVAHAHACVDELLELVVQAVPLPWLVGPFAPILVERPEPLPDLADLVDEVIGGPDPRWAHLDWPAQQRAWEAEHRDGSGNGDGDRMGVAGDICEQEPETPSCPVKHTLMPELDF
# Target sequence (Q8WTS1 whole entry, looked up): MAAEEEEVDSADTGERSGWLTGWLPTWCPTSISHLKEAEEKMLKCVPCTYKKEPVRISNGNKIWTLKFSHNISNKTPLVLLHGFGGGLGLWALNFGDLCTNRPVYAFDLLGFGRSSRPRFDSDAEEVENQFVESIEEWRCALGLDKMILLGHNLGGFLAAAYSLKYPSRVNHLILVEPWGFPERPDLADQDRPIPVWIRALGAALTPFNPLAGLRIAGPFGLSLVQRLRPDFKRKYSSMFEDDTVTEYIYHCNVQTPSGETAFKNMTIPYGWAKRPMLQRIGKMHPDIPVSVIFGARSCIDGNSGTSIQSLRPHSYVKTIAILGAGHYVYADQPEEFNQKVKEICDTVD
# Granule exo CP1 = blocks lytic granule exocytosis | shares compounds with Exocytosis inh | TALL-104 cells, LAMP-1 externalization, flow cytometry; stimulated with PMA plus thapsigargin | inhibition, % at 10 µM | 11% of 1,500 active | AID 651954; in the data active = inhibition above about 60%;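 note: 0% = stimulated vehicle wells and 100% = unstimulated wells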
# The depositor's hits bear a star; x = not tested or not shown. Shown are actives, neighbours in structure and some others; about 2.2% of the full set was active somewhere.
SMILES,HKDC1 inh,PfGluPho inh,Exocytosis inh,ABHD5 PLIN5 PPI,Granule exo CP1
CCOC(=O)c1nnn2c1nc(N(CC)CC)c1ccccc12,1,-7,74*,-7,-12
COc1ccc(CNc2nc3c(c(=O)[nH]c(=O)n3C)n2CCCc2ccccc2)cc1,4,-15,25,6,x
c1ccc(COc2ccc(-c3cc4nc(NCCN5CCOCC5)ccn4n3)cc2)cc1,x,x,61*,10,15
CCCCCCNC(=O)CC(c1ccccc1)c1cc(Br)ccc1O (stereo not given),2,17,66*,-15,30
COc1ccc(NC(=O)c2ccccc2OCc2ccc(F)cc2)c(OC)c1,-2,34,85*,0,-11
CN1CCCCCC1C(=O)N1CCC(N2CCC(C(=O)N3CCOCC3)CC2)CC1 (stereo not given),-4,3,-2,-2,x
COc1ccc(NS(=O)(=O)c2cc(C)ccc2OC)cc1OC,4,-13,0,5,x
CSc1cccc(NC(=S)N(CCCN2CCCC2)Cc2cccn2Cc2ccc(Cl)cc2)c1,3,11,93*,20,63*
O=C(Nc1sc2c(c1C(=O)NCc1ccco1)CCCC2)c1ccc2c(c1)OCO2,-2,16,59*,3,-2
COc1ccc(Nc2nc(-c3sc(C)nc3C)cs2)cc1,-4,31,82*,-11,1
C=CCOc1ccc(/C=C\c2nc(O)c([N+](=O)[O-])c(=O)[nH]2)cc1OC,8,3,3,3,x
CCOC(=O)Cn1c(=O)oc2cc(S(=O)(=O)N(C)c3cccc(C)c3)ccc21,-7,5,62*,-1,2
CC1CCCN(C2(O)C(=O)Nc3ccc([N+](=O)[O-])cc32)C1 (stereo not given),0,-4,12,4,x
COC(=O)c1cc(NC(=O)c2ccccc2)c(=O)oc1C,-2,3,-2,9,x
COc1ccc(Cl)cc1Nc1cc(C)nc2ccccc12,-4,2,76*,0,-4
COc1ccc(Nc2nc(N3CCN(S(C)(=O)=O)CC3)nc3ccccc23)c(OC)c1,2,-4,15,7,x
C=CCN1C(=O)C(CC(=O)Nc2ccc(OCCC)cc2)N(CCCN2CCN(Cc3ccccc3)CC2)C1=S (stereo not given),0,8,58*,16,21
COc1cccc(-c2cnc3c(NC(C)=O)cc(-c4ccsc4)cn23)c1,x,x,77*,2,91*
COc1ccccc1CCNS(=O)(=O)CCNC(=O)c1ccc2c(c1)OCO2,-5,-7,-2,-2,x
CSCC[C@@H](CO)NC(=O)[C@H]1O[C@@H](n2ccc(N)nc2=O)[C@H](O)[C@@H]1O,x,x,13,6,x
COc1ccc(CN2CCc3c([nH]c4ccccc34)C2)c(OC)c1C,-5,-2,56*,-3,-12
O=C(CNCc1ccc(Cl)cc1)Nc1cc(S(=O)(=O)N2CCCC2)ccc1Cl,5,9,77*,7,-9
Cc1ccc(NC2=NCCC2)cc1Cl,-2,12,-7,-2,x
Cc1cc(N=Nc2ccc(C)c(N=Nc3cc(C)c(N)cc3N)c2)c(N)cc1N,28,33,-7,10,x
CC(Oc1ccc(F)cc1)C(=O)Nc1ccccc1N1CCCCC1 (stereo not given),-2,24,-1,-4,x
SMILES,HKDC1 inh,PfGluPho inh,Exocytosis inh,ABHD5 PLIN5 PPI,Granule exo CP1
Nc1ccn([C@@H]2O[C@H](CNCc3ccc(Oc4cc(-n5cccn5)ncn4)cc3)[C@@H](O)[C@H]2O)c(=O)n1,x,-4,1,7,x
O=C(O)c1nn(CCOc2cccc(Br)c2)c(=O)c2ccccc12,4,34,73*,2,-2
COc1ccc(C(=O)NCCc2ccccc2F)cc1OC1CCN(C(C)=O)CC1,-3,11,0,-2,x
CCOC(=O)c1c(CSc2cccs2)n(C)c2cc(Br)c(O)c(CN(C)C)c12,-2,29,90*,3,15
CC(C)(C)OC(=O)C[C@H]1C/C=C\C[C@@H](CC(=O)N(CCO)Cc2ccccc2)C(=O)N[C@H](Cc2c[nH]c3ccccc23)COC1=O,-5,11,-6,-4,x
COc1ccccc1-c1cc(C(F)(F)F)nc(S(=O)(=O)CCCC(=O)N2CCCCC2C)n1 (stereo not given),1,3,64*,18,4
CSC1=C(C#N)C(c2ccc(C(C)C)cc2)CC(=O)N1 (stereo not given),-1,5,-2,5,x
O=C(O)c1cccc(OS(=O)(=O)c2cc(Br)ccc2Br)c1,-1,-26,4,7,x
Cc1cc(C)c2sc(N(CCCN(C)C)C(=O)c3ccc(S(=O)(=O)N4CCc5ccccc5C4)cc3)nc2c1,x,x,56*,11,63*
COc1ccc(S(=O)(=O)N2CCCCC2)cc1C(=O)N1CCCC1,-4,-8,0,3,x
CC(C)CNC(=O)c1ccccc1NC(=O)CN(c1ccccc1)S(=O)(=O)N(C)C,0,6,1,-7,x
CCOC(=O)c1sc(NC(=O)CSc2nc(C)cc(C)n2)c(C#N)c1C,4,-21,4,-2,x
COc1cc(-c2coc3c(C(=O)NCc4ccc(OC)c(OC)c4)cccc23)ccc1O,x,x,66*,-2,92*
O=C(OCc1ccccc1)N(CCCCN(CCCNCc1ccccc1)C(=O)OCc1ccccc1)CCCNCc1ccccc1,-2,22,85*,21,99*
CCOC(=O)c1c(C)oc2c1c(C(c1cccnc1)N1CCOCC1)c(O)c1ccccc12 (stereo not given),13,-5,98*,-30,83*
Cc1ccc2c3c(cccc13)-c1ccccc1C2=O,-6,8,97*,-2,77*
CCNCC(=O)N1c2ccccc2CCc2ccc(NC(=O)OCC)cc21,-5,1,57*,2,-14
CC(=O)c1c(C)n(-c2cccc(Cl)c2)c2ccc(O)cc12,1,10,81*,-4,-2
Cc1ccc(C)n1-c1nn(S(=O)(=O)c2ccccc2)c2cccc(F)c12,-3,7,56*,-3,-12
Cc1cc(C)c(C)c(S(=O)(=O)Nc2cccc(-n3cnnn3)c2)c1C,7,-8,60*,-6,-14
COc1ccc(F)cc1-c1cc(C(=O)NCc2ccc(C(F)(F)F)cc2)[nH]n1,x,x,73*,0,36
Cc1cccc(-c2noc(CNC(=O)c3ccc4c(c3)OCO4)n2)c1,0,12,56*,3,-6
O=C(O)c1ccc(Cn2cc(/C=C\[N+](=O)[O-])c3ccccc32)o1,1,-14,-3,19,x
CC(CC12CC3CC(CC(C3)C1)C2)NCc1ccccc1O (stereo not given),-4,4,61*,2,-12
O=C(Cc1ccc(S(=O)(=O)N2CCOCC2)s1)OCc1ccc(Cl)cc1,-1,11,11,8,x
COc1ccccc1CNc1nc(NCc2ccc(C(C)C)cc2)c2sccc2n1,x,x,62*,6,85*
COc1ccc(CNC(=O)CCC(=O)Nc2ccc(Cl)cc2)cc1,-5,3,-6,-2,x
